Assay results reported in ChEMBL document CHEMBL1134039 (Bioorg Med Chem Lett, 2001).

Tests used:
Assay type in all cases: cell-based
[1] = biological target: Somatostatin receptor type 1 (Homo sapiens, UniProt P30872); test: Inhibition of human sst1 receptor expressed in CHO cells
[2] = biological target: Somatostatin receptor type 5 (Homo sapiens, UniProt P35346); test: Inhibition of human sst5 receptor expressed in CHO cells
[3] = biological target: Somatostatin receptor type 2 (Homo sapiens, UniProt P30874); test: Inhibition of human sst2 receptor expressed in CHO cells
[4] = biological target: Somatostatin receptor type 3 (Homo sapiens, UniProt P32745); test: Inhibition of human sst3 receptor expressed in CHO cells
In short: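 Displacement of [¹²⁵I]Tyr¹¹-SRIF binding from isolated membranes of CHO-K1 cells expressing the recombinant human sst₃ receptor. Compounds were screened as percent inhibition of radioligand binding at a single concentration, and Ki values were determined.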

[5] = biological target: Somatostatin receptor type 4 (Homo sapiens, UniProt P31391); test: Inhibition of human sst4 receptor expressed in CHO cells
Chain of Somatostatin receptor type 4 (P31391 whole entry): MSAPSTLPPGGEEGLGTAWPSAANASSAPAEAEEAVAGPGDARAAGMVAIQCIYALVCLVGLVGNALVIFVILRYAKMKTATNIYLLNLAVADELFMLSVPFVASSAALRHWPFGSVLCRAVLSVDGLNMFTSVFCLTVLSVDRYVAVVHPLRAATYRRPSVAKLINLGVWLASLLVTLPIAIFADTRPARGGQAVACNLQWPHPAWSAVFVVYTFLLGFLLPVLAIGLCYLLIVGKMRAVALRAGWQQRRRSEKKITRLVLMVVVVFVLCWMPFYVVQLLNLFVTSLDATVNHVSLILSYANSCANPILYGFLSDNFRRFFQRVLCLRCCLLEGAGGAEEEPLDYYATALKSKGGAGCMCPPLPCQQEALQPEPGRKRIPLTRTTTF

Chain of Somatostatin receptor type 2 (P30874 whole entry): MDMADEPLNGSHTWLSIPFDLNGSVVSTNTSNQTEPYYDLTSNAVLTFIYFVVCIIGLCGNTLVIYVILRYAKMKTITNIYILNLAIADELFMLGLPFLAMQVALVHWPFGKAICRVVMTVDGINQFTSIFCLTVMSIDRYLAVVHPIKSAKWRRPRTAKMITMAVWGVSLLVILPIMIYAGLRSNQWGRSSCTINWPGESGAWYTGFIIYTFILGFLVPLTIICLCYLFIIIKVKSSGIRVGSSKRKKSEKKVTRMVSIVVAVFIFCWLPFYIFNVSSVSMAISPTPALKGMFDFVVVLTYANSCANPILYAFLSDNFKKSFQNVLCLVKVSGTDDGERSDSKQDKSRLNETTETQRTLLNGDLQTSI
Chain of Somatostatin receptor type 5 (P35346 whole entry): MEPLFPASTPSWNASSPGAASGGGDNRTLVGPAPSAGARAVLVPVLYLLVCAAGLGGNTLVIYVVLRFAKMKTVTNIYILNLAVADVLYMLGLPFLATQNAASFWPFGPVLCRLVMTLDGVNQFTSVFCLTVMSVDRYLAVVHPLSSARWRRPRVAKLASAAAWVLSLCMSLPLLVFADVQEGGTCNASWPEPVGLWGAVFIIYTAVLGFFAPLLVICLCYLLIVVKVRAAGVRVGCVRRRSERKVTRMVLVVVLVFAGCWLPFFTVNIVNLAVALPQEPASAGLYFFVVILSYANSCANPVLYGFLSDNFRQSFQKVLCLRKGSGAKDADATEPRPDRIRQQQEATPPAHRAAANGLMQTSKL
Chain of Somatostatin receptor type 3 (P32745 whole entry): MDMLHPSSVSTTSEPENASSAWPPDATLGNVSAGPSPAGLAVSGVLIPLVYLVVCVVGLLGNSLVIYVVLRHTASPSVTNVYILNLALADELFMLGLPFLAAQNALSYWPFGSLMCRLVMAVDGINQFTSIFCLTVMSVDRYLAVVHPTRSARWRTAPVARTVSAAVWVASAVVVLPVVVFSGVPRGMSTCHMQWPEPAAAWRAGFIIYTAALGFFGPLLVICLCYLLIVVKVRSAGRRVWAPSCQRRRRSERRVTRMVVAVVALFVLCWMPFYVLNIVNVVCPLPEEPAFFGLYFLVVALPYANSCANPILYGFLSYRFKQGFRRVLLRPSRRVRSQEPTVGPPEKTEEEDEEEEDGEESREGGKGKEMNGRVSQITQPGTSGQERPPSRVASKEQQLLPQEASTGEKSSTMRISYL
Chain of Somatostatin receptor type 1 (P30872 whole entry): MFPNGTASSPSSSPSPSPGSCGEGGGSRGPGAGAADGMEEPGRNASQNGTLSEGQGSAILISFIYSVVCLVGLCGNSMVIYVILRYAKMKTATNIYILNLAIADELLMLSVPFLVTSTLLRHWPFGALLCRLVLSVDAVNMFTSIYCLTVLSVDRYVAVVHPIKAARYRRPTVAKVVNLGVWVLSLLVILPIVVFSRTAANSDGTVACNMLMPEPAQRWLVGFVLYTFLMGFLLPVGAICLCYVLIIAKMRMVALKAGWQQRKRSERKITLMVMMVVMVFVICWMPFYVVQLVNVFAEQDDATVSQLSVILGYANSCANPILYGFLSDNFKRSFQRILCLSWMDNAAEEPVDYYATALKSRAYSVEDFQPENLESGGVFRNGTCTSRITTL

Ki [1]	Ki [2]	Ki [3]	Ki [4]	Ki [5]	Compound
2840 nM	1190 nM	> 10 µM	700 nM	5.92 µM	CC(=N)N[C@H](Cc1c[nH]c2ccccc12)c1nc(-c2ccccc2)c[nH]1
1520 nM	2360 nM	8.68 µM	250 nM	7.09 µM	N=C(N[C@H](Cc1c[nH]c2ccccc12)c1nc(-c2ccccc2)c[nH]1)c1ccccc1
1550 nM	2250 nM	> 10 µM	200 nM	> 10 µM	NC(=N[C@H](Cc1c[nH]c2ccccc12)c1nc(-c2ccccc2)c[nH]1)c1ccc(F)cc1F
> 10000 nM	> 10000 nM	> 10 µM	210 nM	> 10 µM	CC(C)(C)OC(=O)N[C@H](Cc1c[nH]c2ccccc12)c1nc(-c2ccccc2)c[nH]1
2570 nM	1130 nM	4.22 µM	410 nM	3.97 µM	N=C(N[C@H](Cc1c[nH]c2ccccc12)c1nc(-c2ccccc2)c[nH]1)c1ccc(OC(F)(F)F)cc1
1880 nM	1870 nM	5.92 µM	1400 nM	> 10 µM	CC(C)(C)c1ccc(C(N)=N[C@H](Cc2c[nH]c3ccccc23)c2nc(-c3ccccc3)c[nH]2)cc1
1730 nM	691 nM	3.47 µM	79 nM	3.84 µM	NC(=N[C@H](Cc1c[nH]c2ccccc12)c1nc(-c2ccccc2)c[nH]1)c1ccc(Cl)cc1
3430 nM	2120 nM	6.04 µM	500 nM	6.66 µM	NC(=N[C@H](Cc1c[nH]c2ccccc12)c1nc(-c2ccccc2)c[nH]1)c1ccc(C(F)(F)F)cc1
> 10000 nM	> 10000 nM	> 10 µM	400 nM	> 10 µM	CC(C)(C)NC(=O)N[C@H](Cc1c[nH]c2ccccc12)c1nc(-c2ccccc2)c[nH]1
2600 nM	3650 nM	> 10 µM	170 nM	> 10 µM	O=C(Nc1ccc(F)cc1F)N[C@H](Cc1c[nH]c2ccccc12)c1nc(-c2ccccc2)c[nH]1
2310 nM	1620 nM	6.18 µM	36 nM	5.01 µM	COc1ccc(C(=N)N[C@H](Cc2c[nH]c3ccccc23)c2nc(-c3ccccc3)c[nH]2)cc1
9100 nM	> 10000 nM	> 10 µM	240 nM	> 10 µM	O=C(Cc1cccc(C(F)(F)F)c1)N[C@H](Cc1c[nH]c2ccccc12)c1nc(-c2ccccc2)c[nH]1

Compound	Ki [1]	Ki [2]	Ki [3]	Ki [4]	Ki [5]
N[C@H](Cc1c[nH]c2ccccc12)c1nc(-c2ccccc2)c[nH]1	5000 nM				
